Compounds with a hit are over-represented: about 1.8% of the library has one in this group of screens.
CCR6 antagonist: antagonists of human CCR6 receptor | AID 493098 | CHO-K1 CCR6 PathHunter beta-arrestin, luminescence, CCL20-stimulated | inhibition, % at 20 µM | 0.49% of 340,000 active | P51684;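 active = compounds whose inhibition of the agonist-driven luminescence signal at 20 µM reaches about 50%, limit read from the data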;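 note: cells stimulated with CCL20 at 14 nM final; plate controls were DMSO with CCL20 for no effect and DMSO without agonist for full effect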
CXCR6 inh: blocks human CXCR6 beta-arrestin recruitment | O00574 | CHO-K1 PathHunter CXCR6 beta-arrestin, luminescence | inhibition, % at 20 µM | 0.36% of 360,000 active | AID 602244; in the data active = inhibition above about 34%, passing the limit was not always enough;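 note: antagonist mode with CXCL16 agonist at 10 nM final; 0% = 10 nM CXCL16 with DMSO and 100% = unstimulated wells without agonist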
APJ agonist: activates the human apelin receptor APJ | CHO-K1 APJ PathHunter beta-arrestin, luminescence; 0% DMSO wells, 100% apelin | activation, % at 20 µM | 0.11% of 330,000 active;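 active = activation more than six SD over the plate average, tested at 20 µM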;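 note: 0% = DMSO alone and 100% = apelin-13 at 10 nM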
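assay system = CHO-K1 APJ beta-arrestin complementation cell line | input = cell density 1000 per well | dosing = compound 20 µM once, DMSO 1% | timing = compound 90 min 25 °C, reagent 1 h | measured by = luminescence from split beta-galactosidase complementation, Galacton Star/Emerald II substrate | read-out basis = APJ agonist activity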
APJ antagonist: APJ receptor antagonism. inhibition, % at 20 µM. AID 2521. 0.32% of 330,000 active. CHO-K1 APJ beta-arrestin complementation, luminescence. P35414;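 active = inhibition above about 40% at 20 µM, limit read from the data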;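 note: cells challenged with 10 nM apelin-13 agonist together with compound; plate controls were apelin-13 plus DMSO wells for no effect and DMSO wells lacking apelin-13 for full effect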
Beta2AR agonist: human beta-2 adrenergic receptor agonism by FAP; response, % (concentration not given with the values); 0.43% of 340,000 active; P07550; Am2.2-beta2AR cells, FAP receptor internalization, flow cytometry; AID 504454;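 active = response above a set limit, near 3 SD of response in nonfluorescent compounds, cut at about 42% in these data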
EBI2 block: EBI2 (human) antagonism. P32249. EBI2 beta-arrestin recruitment, luminescence, 7a,25-OHC stimulated. inhibition, % at 5 µM. 0.81% of 360,000 active. AID 651636; in the data active = inhibition above about 38%;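 note: enzyme fragment complementation signal reports receptor beta-arrestin coupling in cells; 0% = agonist plus DMSO wells and 100% = wells without agonist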
Target sequence (P32249 whole entry, looked up, the tested form may be a part): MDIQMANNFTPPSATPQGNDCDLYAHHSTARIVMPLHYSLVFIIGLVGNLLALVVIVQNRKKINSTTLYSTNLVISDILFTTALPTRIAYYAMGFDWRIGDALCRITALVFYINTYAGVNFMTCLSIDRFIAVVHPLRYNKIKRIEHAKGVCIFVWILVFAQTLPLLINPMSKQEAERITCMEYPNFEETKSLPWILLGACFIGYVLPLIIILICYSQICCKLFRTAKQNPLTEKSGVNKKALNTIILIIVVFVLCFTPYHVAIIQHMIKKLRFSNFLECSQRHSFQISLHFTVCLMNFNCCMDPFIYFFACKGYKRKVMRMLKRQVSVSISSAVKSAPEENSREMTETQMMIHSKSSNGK
APJ antag conf: APJ receptor antagonism confirmation; shares compounds with APJ antagonist; APJ beta-arrestin recruitment, luminescence, antagonist mode; inhibition, % at 20 µM; 66% of 950 active; AID 2766; in the data active = inhibition above about 50%
The depositor's hits bear a star.

What do the screens show for `Oc1ccc(N=Nc2ccccc2C(F)(F)F)c2cccnc12`?
CCR6 antagonist: 58*; CXCR6 inh: 22; APJ agonist: -11; APJ antagonist: 49*; Beta2AR agonist: 14; EBI2 block: 15; APJ antag conf: 103*

How did CCn1c(CO)nc2c1c(=O)[nH]c(=O)n2Cc1ccccc1 do in these assays?
CCR6 antagonist: 64*; CXCR6 inh: 46*; APJ agonist: -7; APJ antagonist: 53*; Beta2AR agonist: 16; EBI2 block: 15; APJ antag conf: 84*

Results for CCCn1c(N)c(Sc2ccccc2[N+](=O)[O-])c(=O)n(CCC)c1=O ?
CCR6 antagonist: 10; CXCR6 inh: 7; APJ agonist: -1; APJ antagonist: 14; Beta2AR agonist: -3; EBI2 block: -3

What do the screens show for `CCCCCCCCC(=O)N1C(C)CCC1C` (centres undefined)?
CXCR6 inh: 6; EBI2 block: 3

Results for O=C(OCC(=O)c1ccc(Cl)cc1Cl)c1ccc2c(c1)C(=O)N(c1cccc3ncccc13)C2=O ?
CCR6 antagonist: 44; CXCR6 inh: 8; APJ agonist: -9; APJ antagonist: 56*; Beta2AR agonist: 1; EBI2 block: 36; APJ antag conf: 73*

How did Cc1cc(C(=O)OCC(=O)c2ccc(Cl)c([N+](=O)[O-])c2)c2cccc(C)c2n1 do in these assays?
CCR6 antagonist: 45; CXCR6 inh: 26; APJ agonist: -5; APJ antagonist: 11; Beta2AR agonist: 10; EBI2 block: 3

Results for CCN(Cc1ccccc1)c1ccc(N=Nc2nn(C)c(C)c2[N+](=O)[O-])cc1 ?
CCR6 antagonist: 64*; CXCR6 inh: 49*; APJ agonist: -7; APJ antagonist: 44*; Beta2AR agonist: -13; EBI2 block: 20; APJ antag conf: 113*

How did CCCCN1C(=O)C(CC(=O)NC2CCCCC2)CC(C(=O)N(C)C)=C1C (centres undefined) do in these assays?
CXCR6 inh: -4; EBI2 block: -9

Results for COc1cc(C(=O)Nc2nccs2)ccc1OCc1c(C)noc1C ?
CCR6 antagonist: 10; CXCR6 inh: -2; APJ agonist: -1; APJ antagonist: 15; Beta2AR agonist: -13; EBI2 block: -3

How did Cc1nc(S(=O)(=O)c2ccc(Cl)cc2)c(N(C)C)o1 do in these assays?
CCR6 antagonist: 10; CXCR6 inh: 1; APJ agonist: -2; APJ antagonist: -34; Beta2AR agonist: 2; EBI2 block: -2

How did COc1cc(/C=C2\C(=O)ON=C2c2ccccc2)cc(Br)c1O do in these assays?
CCR6 antagonist: 58*; CXCR6 inh: 28; APJ agonist: -7; APJ antagonist: 43*; Beta2AR agonist: -34; EBI2 block: -22; APJ antag conf: 95*

How did COc1ccc(N2CCOCC2)c(NC(=O)c2ccc3c(c2)OCO3)c1 do in these assays?
CCR6 antagonist: 20; CXCR6 inh: 1; APJ agonist: -1; APJ antagonist: 51*; Beta2AR agonist: -4; EBI2 block: -4; APJ antag conf: 30

How did CCN1C[C@@H]2[C@@H]3C(=O)N(C)C(=O)[C@@H]3[C@](Cc3ccccc3)(C1=O)N2C(=O)c1ccc(Br)cc1 do in these assays?
CCR6 antagonist: 5; CXCR6 inh: -2; Beta2AR agonist: -2; EBI2 block: 1

Results for O=C(CCC(=O)OCC(=O)c1ccc(Cl)cc1Cl)Nc1cccc2cccnc12 ?
CCR6 antagonist: 62*; CXCR6 inh: 12; APJ agonist: -12; APJ antagonist: 64*; Beta2AR agonist: -1; EBI2 block: 9; APJ antag conf: 92*

What do the screens show for `O=C(c1ccco1)N1CCN(C(=O)C2(S(=O)(=O)c3ccc(Cl)cc3)CC2)CC1`?
CCR6 antagonist: -3; CXCR6 inh: 6; APJ agonist: 2; APJ antagonist: 41*; Beta2AR agonist: 1; EBI2 block: -1; APJ antag conf: 14

What do the screens show for `Cc1cccc(N2CCN(C(=O)c3ccncc3)CC2)c1C`?
CCR6 antagonist: -9; CXCR6 inh: 1; APJ agonist: -2; APJ antagonist: -10; Beta2AR agonist: 2; EBI2 block: -8

How did CCOc1cc(/C=C2\C(=O)ON=C2c2ccccc2)cc(Br)c1O do in these assays?
CCR6 antagonist: 42; CXCR6 inh: 29; APJ agonist: -7; APJ antagonist: 46*; Beta2AR agonist: -21; EBI2 block: -15; APJ antag conf: 74*

What do the screens show for `COc1ccccc1NC(=O)Nc1nc(C(N)CC(C)C)cs1` (centres undefined)?
CXCR6 inh: 5; EBI2 block: -12

How did COc1ccc(C=C2C(=O)c3ccccc3C2=O)cc1O do in these assays?
CCR6 antagonist: 43; CXCR6 inh: 32; APJ agonist: -8; APJ antagonist: 45*; Beta2AR agonist: 6; EBI2 block: 4; APJ antag conf: 59*

What do the screens show for `COc1cccc(C(=O)NCC(=O)N/N=C/c2ccc3c(c2)OCO3)c1`?
CCR6 antagonist: 1; CXCR6 inh: -4; APJ agonist: -5; APJ antagonist: -12; Beta2AR agonist: 4; EBI2 block: 3

What do the screens show for `CCOc1cc(/C=C2/C(=O)ON=C2C)cc(Br)c1O`?
CCR6 antagonist: 57*; CXCR6 inh: 16; APJ agonist: -6; APJ antagonist: 41*; Beta2AR agonist: -4; EBI2 block: 3; APJ antag conf: 56*

What do the screens show for `CC(=O)NC(C)c1cc(Cl)c2cccnc2c1O` (centres undefined)?
CCR6 antagonist: 17; CXCR6 inh: -7; APJ agonist: -2; APJ antagonist: -9; Beta2AR agonist: 3; EBI2 block: -2

Results for O=[N+]([O-])c1c(NCCCO)cc(Sc2nc3ccccc3s2)c2nonc12 ?
CCR6 antagonist: 115*; CXCR6 inh: 97*; APJ agonist: -7; APJ antagonist: 76*; Beta2AR agonist: 96*; EBI2 block: 49*; APJ antag conf: 117*

How did O=C1OC/C(=C(/O)c2ccc(Cl)cc2)C1=O do in these assays?
CCR6 antagonist: 10; CXCR6 inh: 2; APJ agonist: -3; APJ antagonist: 4; Beta2AR agonist: -1; EBI2 block: -10

Results for Cc1ccc(C(=O)COC(=O)CN2C(=O)C3CC=CCC3C2=O)cc1[N+](=O)[O-] (centres undefined) ?
CCR6 antagonist: 28; CXCR6 inh: 3; APJ agonist: -22; APJ antagonist: 45*; Beta2AR agonist: 4; EBI2 block: -1; APJ antag conf: 79*

Results for O=C(NCCc1c[nH]c2ccccc12)c1ccc2c(c1)OCO2 ?
CCR6 antagonist: 17; CXCR6 inh: 6; APJ agonist: -2; APJ antagonist: 9; Beta2AR agonist: -2; EBI2 block: -2

Source: PubChem
